Activity data for four molecules are collected here from ChEMBL document CHEMBL1154186, “Synthesis, kinase inhibitory potencies, and in vitro antiproliferative evaluation of new Pim kinase inhibitors” (J Med Chem, 2009).

Test [1] deals with RAC-alpha serine/threonine-protein kinase (Homo sapiens) (UniProt P31749). Put plainly: Inhibition of PKBalpha assessed as residual enzyme activity at 10 uM relative to untreated control. The essentials: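 Radiometric filter-binding assay at 21 °C for 30 min. Mix: 50 mM Tris/HCl pH 7.5, 0.1 mM EGTA, 0.1% 2-mercaptoethanol, 10 mM Mg acetate and [γ-33P]ATP (800 cpm/pmol) at 5 µM. Stopped with orthophosphoric acid and spotted on P81. Compound at 10 µM; activity given as % remaining versus no-inhibitor control, duplicates. Kinases human full-length unless noted.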

In test [2] the target is T1, MAP kinase-activated protein kinase 5 (Homo sapiens) (UniProt Q8IW41).
T1 sequence (whole entry): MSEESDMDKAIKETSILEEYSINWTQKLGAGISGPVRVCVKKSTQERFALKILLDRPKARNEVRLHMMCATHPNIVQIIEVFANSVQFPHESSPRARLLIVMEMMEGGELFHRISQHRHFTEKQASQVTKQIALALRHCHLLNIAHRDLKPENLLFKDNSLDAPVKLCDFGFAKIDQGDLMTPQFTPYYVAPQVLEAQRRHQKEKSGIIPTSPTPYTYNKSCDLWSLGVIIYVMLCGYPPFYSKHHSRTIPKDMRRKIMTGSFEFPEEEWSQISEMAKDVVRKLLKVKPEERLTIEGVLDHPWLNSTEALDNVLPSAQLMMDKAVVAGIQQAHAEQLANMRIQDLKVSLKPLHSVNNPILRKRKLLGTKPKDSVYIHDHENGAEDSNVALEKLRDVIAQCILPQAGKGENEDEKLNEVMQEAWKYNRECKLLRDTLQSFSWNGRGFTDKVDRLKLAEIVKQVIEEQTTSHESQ
The test can be described thus: Inhibition of PRAK assessed as residual enzyme activity at 10 uM relative to untreated control.

The target in test [3] is T2, Serine/threonine-protein kinase Chk1 (Homo sapiens) (UniProt O14757).
T2 sequence (whole entry): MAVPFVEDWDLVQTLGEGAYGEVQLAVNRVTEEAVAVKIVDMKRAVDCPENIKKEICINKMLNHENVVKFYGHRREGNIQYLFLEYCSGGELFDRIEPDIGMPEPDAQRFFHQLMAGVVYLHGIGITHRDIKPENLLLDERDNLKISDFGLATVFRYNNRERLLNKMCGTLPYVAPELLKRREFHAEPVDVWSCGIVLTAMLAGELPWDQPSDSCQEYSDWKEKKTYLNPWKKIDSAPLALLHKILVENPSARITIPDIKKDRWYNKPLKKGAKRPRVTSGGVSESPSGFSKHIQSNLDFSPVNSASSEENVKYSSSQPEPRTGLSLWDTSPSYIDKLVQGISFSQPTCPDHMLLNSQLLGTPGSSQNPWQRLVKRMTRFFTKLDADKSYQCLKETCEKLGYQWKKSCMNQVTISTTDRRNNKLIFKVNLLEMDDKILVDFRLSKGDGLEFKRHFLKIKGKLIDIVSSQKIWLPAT
Put plainly: Inhibition of CHK1 assessed as residual enzyme activity at 10 uM relative to untreated control. In outline:
(§1)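 Kinases of human origin, except CK1δ, which is rat. Run in 50 mM Tris/HCl pH 7.5, 0.1 mM EGTA, 0.1% 2-mercaptoethanol and 10 mM Mg acetate, with [γ-33P]ATP at 20 µM, 30 min at 21 °C. Acid-stopped and captured on P81 filters. Compound tested at 10 µM; residual % of uninhibited control, duplicate determinations.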

Test [4] addresses Ribosomal protein S6 kinase alpha-3 (Homo sapiens) (UniProt P51812). Put plainly: Inhibition of RSK2 assessed as residual enzyme activity at 10 uM relative to untreated control.
For test [5], the target named is MAP kinase-activated protein kinase 2 (Homo sapiens) (UniProt P49137). The test can be described thus: Inhibition of MAPKAPK2 assessed as residual enzyme activity at 10 uM relative to untreated control. In outline:
as §1

For test [6], the target named is Mitogen-activated protein kinase 8 (Homo sapiens) (UniProt P45983). Put plainly: Inhibition of JNK1 assessed as residual enzyme activity at 10 uM relative to untreated control. In outline:
as §1

The target of test [7] is Serine/threonine-protein kinase pim-3 (Homo sapiens) (UniProt Q86V86). Put plainly: Inhibition of Pim-3 assessed as residual enzyme activity at 10 uM relative to untreated control.
The subject of a further test is RSK1 (Rattus norvegicus). The test can be described thus: Inhibition of RSK1 assessed as residual enzyme activity at 10 uM relative to untreated control.
The target of test [8] is Serine/threonine-protein kinase PAK 6 (Homo sapiens) (UniProt Q9NQU5). The test can be described thus: Inhibition of PAK6 assessed as residual enzyme activity at 10 uM relative to untreated control. The essentials: as §1
In test [9] the target is Tyrosine-protein kinase CSK (Homo sapiens) (UniProt P41240). Put plainly: Inhibition of CSK assessed as residual enzyme activity at 10 uM relative to untreated control. In outline: as §1
The target in test [10] is Serine/threonine-protein kinase pim-1 (Homo sapiens) (UniProt P11309). The test can be described thus: Inhibition of Pim-1 assessed as residual enzyme activity at 10 uM relative to untreated control.
Test [11] concerns the target T3, Serine/threonine-protein kinase Nek2 (Homo sapiens) (UniProt P51955).
T3 sequence (whole entry): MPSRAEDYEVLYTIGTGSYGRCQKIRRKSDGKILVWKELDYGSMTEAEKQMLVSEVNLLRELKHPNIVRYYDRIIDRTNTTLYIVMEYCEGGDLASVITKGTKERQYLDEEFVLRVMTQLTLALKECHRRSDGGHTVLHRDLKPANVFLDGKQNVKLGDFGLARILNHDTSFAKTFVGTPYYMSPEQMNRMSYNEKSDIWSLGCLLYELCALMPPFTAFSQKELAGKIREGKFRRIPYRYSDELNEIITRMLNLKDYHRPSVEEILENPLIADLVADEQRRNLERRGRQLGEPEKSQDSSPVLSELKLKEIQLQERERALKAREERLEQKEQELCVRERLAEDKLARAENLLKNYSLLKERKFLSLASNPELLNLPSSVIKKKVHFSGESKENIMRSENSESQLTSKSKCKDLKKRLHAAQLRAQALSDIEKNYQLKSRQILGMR
The test can be described thus: Inhibition of NEK2alpha assessed as residual enzyme activity at 10 uM relative to untreated control. In outline:
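Assayed with [γ-33P]ATP at 50 µM and 10 mM Mg acetate in 50 mM Tris/HCl pH 7.5, 0.1 mM EGTA, 0.1% 2-mercaptoethanol, 30 min, 21 °C. Phosphoric acid stop, P81 filter capture. ERK2 and Lck are mouse; AMPK is rat. 10 µM compound; % activity remaining relative to control without inhibitor, duplicates.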

Test [12] concerns the target Serine/threonine-protein kinase N2 (Homo sapiens) (UniProt Q16513). The test can be described thus: Inhibition of PRK2 assessed as residual enzyme activity at 10 uM relative to untreated control. In outline: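 Tris/HCl pH 7.5, EGTA, 2-mercaptoethanol buffer, 30 min, 21 °C, compound at 10 µM. Radioactive phosphate measured on P81 filters. Residual activity as % of uninhibited incubations, duplicates.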

Test [13] addresses Mitogen-activated protein kinase 9 (Homo sapiens) (UniProt P45984). The test can be described thus: Inhibition of JNK2 assessed as residual enzyme activity at 10 uM relative to untreated control. In outline:
as §1

Mitogen-activated protein kinase 8 (Homo sapiens), sequence (P45983 whole entry): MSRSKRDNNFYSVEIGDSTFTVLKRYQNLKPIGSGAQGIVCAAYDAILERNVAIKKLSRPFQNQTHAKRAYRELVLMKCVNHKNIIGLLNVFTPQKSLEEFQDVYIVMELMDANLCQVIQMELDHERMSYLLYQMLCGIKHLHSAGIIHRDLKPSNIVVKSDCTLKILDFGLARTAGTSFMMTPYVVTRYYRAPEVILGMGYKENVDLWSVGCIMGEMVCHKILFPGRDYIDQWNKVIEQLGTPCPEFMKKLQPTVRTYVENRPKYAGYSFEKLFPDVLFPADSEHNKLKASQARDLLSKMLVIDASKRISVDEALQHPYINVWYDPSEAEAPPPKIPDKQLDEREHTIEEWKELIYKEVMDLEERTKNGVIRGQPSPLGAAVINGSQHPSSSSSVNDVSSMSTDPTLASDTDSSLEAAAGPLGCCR
Serine/threonine-protein kinase pim-1 (Homo sapiens), sequence (P11309 whole entry, looked up): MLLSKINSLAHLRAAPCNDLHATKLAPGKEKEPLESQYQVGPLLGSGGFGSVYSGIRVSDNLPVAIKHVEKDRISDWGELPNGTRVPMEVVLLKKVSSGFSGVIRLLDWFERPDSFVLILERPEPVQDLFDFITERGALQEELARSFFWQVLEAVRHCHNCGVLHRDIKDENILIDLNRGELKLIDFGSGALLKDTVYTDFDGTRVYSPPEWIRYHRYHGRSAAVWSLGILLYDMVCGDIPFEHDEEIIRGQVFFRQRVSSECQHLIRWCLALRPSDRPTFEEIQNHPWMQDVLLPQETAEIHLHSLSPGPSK
Ribosomal protein S6 kinase alpha-3 (Homo sapiens), sequence (P51812 whole entry): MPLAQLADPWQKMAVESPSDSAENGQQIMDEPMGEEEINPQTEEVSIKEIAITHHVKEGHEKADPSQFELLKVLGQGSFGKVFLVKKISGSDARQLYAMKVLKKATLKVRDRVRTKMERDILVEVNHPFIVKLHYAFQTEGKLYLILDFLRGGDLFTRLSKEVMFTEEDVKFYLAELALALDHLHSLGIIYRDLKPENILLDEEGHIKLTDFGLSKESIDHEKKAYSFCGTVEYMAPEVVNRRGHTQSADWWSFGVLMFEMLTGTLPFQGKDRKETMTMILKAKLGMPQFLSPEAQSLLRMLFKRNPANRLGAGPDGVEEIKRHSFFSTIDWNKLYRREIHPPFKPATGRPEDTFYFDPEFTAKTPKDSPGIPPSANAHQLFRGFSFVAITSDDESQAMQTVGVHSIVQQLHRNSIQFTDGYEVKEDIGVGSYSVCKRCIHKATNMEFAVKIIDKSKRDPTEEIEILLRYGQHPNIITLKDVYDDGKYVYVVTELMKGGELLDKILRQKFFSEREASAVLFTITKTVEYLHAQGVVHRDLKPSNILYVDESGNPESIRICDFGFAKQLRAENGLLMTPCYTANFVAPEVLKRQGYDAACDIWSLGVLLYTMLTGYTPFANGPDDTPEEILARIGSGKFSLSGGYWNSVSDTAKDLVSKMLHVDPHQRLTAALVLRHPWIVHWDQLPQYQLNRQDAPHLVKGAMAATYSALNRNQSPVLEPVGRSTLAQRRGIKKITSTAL
MAP kinase-activated protein kinase 2 (Homo sapiens), sequence (P49137 whole entry, looked up): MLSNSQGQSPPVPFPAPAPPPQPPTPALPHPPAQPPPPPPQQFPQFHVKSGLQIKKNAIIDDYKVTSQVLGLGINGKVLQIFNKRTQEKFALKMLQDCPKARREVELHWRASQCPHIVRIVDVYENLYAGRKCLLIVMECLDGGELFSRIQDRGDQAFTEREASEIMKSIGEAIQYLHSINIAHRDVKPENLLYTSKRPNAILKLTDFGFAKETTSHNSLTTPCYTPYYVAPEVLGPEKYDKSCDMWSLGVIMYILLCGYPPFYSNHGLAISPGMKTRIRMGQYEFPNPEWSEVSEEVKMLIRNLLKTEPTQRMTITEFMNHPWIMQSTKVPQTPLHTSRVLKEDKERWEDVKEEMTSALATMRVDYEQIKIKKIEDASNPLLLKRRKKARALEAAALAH
Serine/threonine-protein kinase PAK 6 (Homo sapiens), sequence (Q9NQU5 whole entry, looked up): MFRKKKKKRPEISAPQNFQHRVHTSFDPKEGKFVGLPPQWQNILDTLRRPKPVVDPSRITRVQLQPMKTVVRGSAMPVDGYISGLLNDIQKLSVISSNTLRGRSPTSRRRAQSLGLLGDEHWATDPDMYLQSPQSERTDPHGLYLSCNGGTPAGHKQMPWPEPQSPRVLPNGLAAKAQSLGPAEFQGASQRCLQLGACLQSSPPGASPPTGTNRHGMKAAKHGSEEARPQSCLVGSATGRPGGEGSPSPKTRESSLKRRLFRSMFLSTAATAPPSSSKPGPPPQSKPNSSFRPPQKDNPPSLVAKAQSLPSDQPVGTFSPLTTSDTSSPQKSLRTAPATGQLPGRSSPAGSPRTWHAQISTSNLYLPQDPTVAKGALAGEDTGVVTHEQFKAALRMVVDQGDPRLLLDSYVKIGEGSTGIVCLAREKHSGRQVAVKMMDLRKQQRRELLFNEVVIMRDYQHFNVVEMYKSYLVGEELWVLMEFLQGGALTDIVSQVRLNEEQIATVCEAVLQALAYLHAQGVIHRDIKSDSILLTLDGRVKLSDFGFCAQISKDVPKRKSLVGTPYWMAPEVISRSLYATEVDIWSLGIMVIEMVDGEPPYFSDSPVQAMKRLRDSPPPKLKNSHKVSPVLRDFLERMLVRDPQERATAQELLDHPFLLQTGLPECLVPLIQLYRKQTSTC
Tyrosine-protein kinase CSK (Homo sapiens), sequence (P41240 2-450 limits assumed): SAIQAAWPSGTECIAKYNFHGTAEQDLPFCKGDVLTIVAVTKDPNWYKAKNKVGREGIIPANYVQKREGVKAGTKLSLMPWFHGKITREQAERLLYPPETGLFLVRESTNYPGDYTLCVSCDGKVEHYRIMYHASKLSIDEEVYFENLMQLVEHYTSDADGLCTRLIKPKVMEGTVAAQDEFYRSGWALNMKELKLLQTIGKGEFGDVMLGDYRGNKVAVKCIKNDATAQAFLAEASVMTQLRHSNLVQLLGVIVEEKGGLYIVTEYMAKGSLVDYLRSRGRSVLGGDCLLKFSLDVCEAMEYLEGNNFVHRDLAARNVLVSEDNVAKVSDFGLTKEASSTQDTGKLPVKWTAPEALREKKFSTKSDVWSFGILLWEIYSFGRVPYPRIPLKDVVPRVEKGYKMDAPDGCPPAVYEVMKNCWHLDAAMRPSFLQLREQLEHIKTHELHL
RAC-alpha serine/threonine-protein kinase (Homo sapiens), sequence (P31749 whole entry): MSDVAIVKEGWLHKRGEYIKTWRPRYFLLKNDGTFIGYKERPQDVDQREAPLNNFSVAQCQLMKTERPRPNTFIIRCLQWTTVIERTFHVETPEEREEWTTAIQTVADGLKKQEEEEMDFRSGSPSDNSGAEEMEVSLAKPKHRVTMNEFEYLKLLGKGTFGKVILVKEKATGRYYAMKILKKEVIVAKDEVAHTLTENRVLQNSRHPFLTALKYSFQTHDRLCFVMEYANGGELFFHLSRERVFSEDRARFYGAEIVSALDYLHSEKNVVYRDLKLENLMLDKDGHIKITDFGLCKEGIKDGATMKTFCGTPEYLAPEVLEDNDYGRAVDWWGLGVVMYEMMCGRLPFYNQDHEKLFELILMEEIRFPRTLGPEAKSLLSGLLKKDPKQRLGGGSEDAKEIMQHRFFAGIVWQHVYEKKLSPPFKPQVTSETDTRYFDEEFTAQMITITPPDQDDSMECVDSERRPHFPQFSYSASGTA
Serine/threonine-protein kinase N2 (Homo sapiens), sequence (Q16513 whole entry, looked up): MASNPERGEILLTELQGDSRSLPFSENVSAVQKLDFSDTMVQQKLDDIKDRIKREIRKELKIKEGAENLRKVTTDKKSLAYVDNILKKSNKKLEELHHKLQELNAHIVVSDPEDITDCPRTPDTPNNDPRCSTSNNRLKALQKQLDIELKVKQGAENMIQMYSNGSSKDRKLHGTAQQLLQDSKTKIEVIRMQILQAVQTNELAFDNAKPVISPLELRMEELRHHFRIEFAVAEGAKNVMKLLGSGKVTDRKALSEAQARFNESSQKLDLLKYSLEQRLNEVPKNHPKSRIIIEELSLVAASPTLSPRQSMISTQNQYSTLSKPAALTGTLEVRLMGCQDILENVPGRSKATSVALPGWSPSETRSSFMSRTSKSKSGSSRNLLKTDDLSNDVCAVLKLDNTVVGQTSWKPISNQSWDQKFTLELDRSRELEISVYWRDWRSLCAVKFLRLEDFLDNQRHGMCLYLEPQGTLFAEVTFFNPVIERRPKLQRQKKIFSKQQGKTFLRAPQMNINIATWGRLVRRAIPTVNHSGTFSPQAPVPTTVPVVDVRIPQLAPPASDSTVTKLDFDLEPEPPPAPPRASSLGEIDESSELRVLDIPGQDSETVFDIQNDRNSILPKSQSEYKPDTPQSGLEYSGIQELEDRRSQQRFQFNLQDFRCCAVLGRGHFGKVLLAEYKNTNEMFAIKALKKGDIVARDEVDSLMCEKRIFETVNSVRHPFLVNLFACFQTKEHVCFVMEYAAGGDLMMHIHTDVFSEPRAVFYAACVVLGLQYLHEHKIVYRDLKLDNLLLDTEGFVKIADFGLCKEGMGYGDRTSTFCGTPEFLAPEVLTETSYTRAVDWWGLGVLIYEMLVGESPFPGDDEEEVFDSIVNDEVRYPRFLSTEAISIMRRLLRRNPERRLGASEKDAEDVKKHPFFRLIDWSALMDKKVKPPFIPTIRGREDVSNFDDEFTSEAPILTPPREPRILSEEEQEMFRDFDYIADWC

`c1ccc2c(c1)[nH]c1c3cc[nH]c3ccc21`: the Activity in [1] was 110%; in test [2], 114%; in test [3], 112%; in test [4], 107%; in test [5], 95%; in test [6], 116%. For the same molecule, the Activity in test [7] was 29%; in the test with RSK1 (Rattus norvegicus), 99%; in test [8], 91%; in test [9], 72%; in [10], 53%; in test [11] it was 96%. Besides, the values for the Activity in [12] and in [13] were 84% and 130%, respectively.
As for `O=Cc1c[nH]c2ccc3c4ccccc4[nH]c3c12`, the Activity in [1] was determined as 112%; in test [2], 114%; in [3] it was 101%; in test [4] it was 78%; in test [5], 95%; in test [6] it was 113%. In addition, the Activity worked out at 102% in test [7]; 120% in the test with RSK1 (Rattus norvegicus); 99% in test [8]; 87% in [9]; 79% in test [10]; 100% in test [11]. Further, the Activity in test [12] turned out to be 101%; in test [13], 111%.
For `c1ccc2c(c1)[nH]c1c2ccc2cc[nH]c21`, the Activity in test [1] was 120%; in test [2] it was 97%; in test [3], 123%; in test [4], 99%; in test [5] it was 118%; in test [6], 102%. Further, the Activity is 38% in test [7]; 105% in the test with RSK1 (Rattus norvegicus); 92% in [8]; 98% in test [9]; 20% in [10]; 104% in [11]. Besides, the Activity in test [12] stood at 95%; in [13], 118%.
For the molecule `O=Cc1c[nH]c2c1ccc1c3ccccc3[nH]c12`, the Activity in test [1] is 96%; in test [2] it was 72%; in [3] it was 97%; in test [4], 77%; in test [5] it was 84%; in test [6], 102%. For the same molecule, the Activity in [8] was 94%; in [9], 74%; in test [11], 88%; in test [12], 31%; in [13] it was 128%.
